Results reported in ChEMBL document CHEMBL1221342, “Synthesis and in vitro antitumor activity of new 4,5-dihydropyrazole derivatives” (Bioorg Med Chem, 2010).

How the values were obtained:
[1] = tested on: KM12; test: Growth inhibition of human KM12 cells after 48 hrs by SRB assay; type: functional; settings: KM12, 48 h
Procedure, shortened: (§1)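 NCI 60-cell-line screen. Cells grown in RPMI1640 with 5% fetal calf serum and 2 mM L-glutamine, with inoculum density set by cell line. Preincubated 24 h, then given compound in DMSO at 10^-4 to 10^-8 M (five 10-fold steps) for 48 h continuous exposure. Growth measured by SRB protein assay. GI50, TGI and LC50 reported as –log molar.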

[2] = tested on: OVCAR-8; test: Growth inhibition of human OVCAR8 cells after 48 hrs by SRB assay; type: functional; settings: OVCAR-8, 48 h; procedure, shortened: as §1
[3] = tested on: SK-MEL-5; test: Growth inhibition of human SK-MEL-5 cells after 48 hrs by SRB assay; type: functional; settings: SK-MEL-5, 48 h; procedure, shortened: as §1
[4] = tested on: SK-OV-3; test: Growth inhibition of human SKOV3 cells after 48 hrs by SRB assay; type: functional; settings: SK-OV-3, 48 h; procedure, shortened: as §1
[5] = tested on: NCI-H322M; test: Growth inhibition of human NCI-H322M cells after 48 hrs by SRB assay; type: functional; procedure, shortened: as §1
[6] = Growth inhibition of human […] cells after 48 hrs by SRB assay; type: functional; procedure, shortened: as §1
[7] = tested on: NCI/ADR-RES; test: Growth inhibition of human NCI/ADR-RES cells after 48 hrs by SRB assay; type: functional; procedure, shortened: as §1
[8] = tested on: CCRF-CEM; test: Growth inhibition of human CCRF-CEM cells after 48 hrs by SRB assay; type: functional; procedure, shortened: as §1
[9] = tested on: SW-620; test: Growth inhibition of human SW620 cells after 48 hrs by SRB assay; type: functional; settings: SW-620, 48 h; procedure, shortened: as §1
[10] = tested on: OVCAR-4; test: Growth inhibition of human OVCAR4 cells after 48 hrs by SRB assay; type: functional; settings: OVCAR-4, 48 h; procedure, shortened: as §1
[11] = tested on: HCT-15; test: Growth inhibition of human HCT15 cells after 48 hrs by SRB assay; type: functional; settings: HCT-15, 48 h; procedure, shortened: as §1
[12] = tested on: A498; test: Growth inhibition of human A498 cells after 48 hrs by SRB assay; type: functional; settings: A498, 48 h; procedure, shortened: as §1
[13] = tested on: K562; test: Growth inhibition of human K562 cells after 48 hrs by SRB assay; type: functional; settings: K562, 48 h; procedure, shortened: as §1
[14] = tested on: NCI-H460; test: Growth inhibition of human NCI-H460 cells after 48 hrs by SRB assay; type: functional; settings: NCI-H460, 48 h; procedure, shortened: as §1
[15] = tested on: U-251; test: Growth inhibition of human U251 cells after 48 hrs by SRB assay; type: functional; settings: U-251, 48 h; procedure, shortened: as §1
[16] = tested on: 786-0; test: Growth inhibition of human 786-0 cells after 48 hrs by SRB assay; type: functional; settings: 786-0, 48 h; procedure, shortened: as §1
[17] = tested on: MDA-MB-468; test: Growth inhibition of human MDA-MB-468 cells after 48 hrs by SRB assay; type: functional; settings: MDA-MB-468, 48 h; procedure, shortened: as §1
[18] = tested on: TK-10; test: Growth inhibition of human TK10 cells after 48 hrs by SRB assay; type: functional; settings: TK-10, 48 h; procedure, shortened: as §1
[19] = tested on: MDA-MB-435; test: Growth inhibition of human MDA-MB-435 cells after 48 hrs by SRB assay; type: functional; settings: MDA-MB-435, 48 h; procedure, shortened: as §1
[20] = tested on: BT-549; test: Growth inhibition of human BT549 cells after 48 hrs by SRB assay; type: functional; settings: BT-549, 48 h, read-out: pTGI (converted); procedure, shortened: as §1
[21] = tested on: RXF 393; test: Growth inhibition of human RXF393 cells after 48 hrs by SRB assay; type: functional; settings: RXF 393, 48 h; procedure, shortened: as §1
[22] = tested on: SF-268; test: Growth inhibition of human SF268 cells after 48 hrs by SRB assay; type: functional; settings: SF-268, 48 h; procedure, shortened: as §1
[23] = tested on: NCI-H522; test: Growth inhibition of human NCI-H522 cells after 48 hrs by SRB assay; type: functional; settings: NCI-H522, 48 h; procedure, shortened: as §1
[24] = tested on: T47D; test: Growth inhibition of human T47D cells after 48 hrs by SRB assay; type: functional; settings: read-out: pTGI (converted); procedure, shortened: as §1
[25] = tested on: DU-145; test: Growth inhibition of human DU145 cells after 48 hrs by SRB assay; type: functional; settings: DU-145, 48 h; procedure, shortened: as §1
[26] = tested on: HOP-62; test: Growth inhibition of human HOP62 cells after 48 hrs by SRB assay; type: functional; settings: HOP-62, 48 h; procedure, shortened: as §1
[27] = tested on: PC-3; test: Growth inhibition of human PC3 cells after 48 hrs by SRB assay; type: functional; settings: PC-3, 48 h; procedure, shortened: as §1
[28] = tested on: CAKI-1; test: Growth inhibition of human Caki1 cells after 48 hrs by SRB assay; type: functional; settings: CAKI-1, 48 h; procedure, shortened: as §1
[29] = tested on: HCT-116; test: Growth inhibition of human HCT116 cells after 48 hrs by SRB assay; type: functional; settings: HCT-116, 48 h; procedure, shortened: as §1
[30] = tested on: M14; test: Growth inhibition of human M14 cells after 48 hrs by SRB assay; type: functional; settings: M14, 48 h; procedure, shortened: as §1
[31] = tested on: NCI-H460; test: Cytotoxicity against human NCI-H460 cells after 72 hrs by SRB assay; type: functional, cell-based; settings: NCI-H460, 72 h
Procedure, shortened: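 NCI-H460 (ATCC) cells seeded in 96-well plates in growth medium. Scalar drug concentrations added 24 h after plating, then 72 h exposure. Surviving cells stained with sulforhodamine B, OD read at 570 nm. IC50 (50% growth inhibition) fitted from dose–response curves. Mean ± SE of at least three independent experiments.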

[32] = tested on: SK-MEL-2; test: Growth inhibition of human SK-MEL-2 cells after 48 hrs by SRB assay; type: functional; settings: SK-MEL-2, 48 h; procedure, shortened: as §1
[33] = tested on: SF-539; test: Growth inhibition of human SF539 cells after 48 hrs by SRB assay; type: functional; settings: SF-539, 48 h; procedure, shortened: as §1
[34] = tested on: MOLT-4; test: Growth inhibition of human MOLT4 cells after 48 hrs by SRB assay; type: functional; settings: MOLT-4, 48 h; procedure, shortened: as §1
[35] = tested on: HCC 2998; test: Growth inhibition of human HCC2998 cells after 48 hrs by SRB assay; type: functional; settings: HCC 2998, 48 h; procedure, shortened: as §1
[36] = tested on: UACC-62; test: Growth inhibition of human UACC62 cells after 48 hrs by SRB assay; type: functional; settings: UACC-62, 48 h; procedure, shortened: as §1

SMILES: COc1cc(C2CC(c3cccc(Br)c3)=NN2C(C)=O)cc(OC)c1OC (stereo not drawn)
- GI50 [1]: 0.316 µM
- TGI ([1]; read-out: pTGI (converted)): 20 µM
- GI50 [2]: 0.631 µM
- TGI ([2]; read-out: pTGI (converted)): > 100 µM
- GI50 [3]: 0.251 µM
- TGI ([3]; read-out: pTGI (converted)): 12.6 µM
- GI50 [4]: 0.501 µM
- TGI ([4]; read-out: pTGI (converted)): 63.1 µM
- GI50 [5]: 0.501 µM
- TGI ([5]; read-out: pTGI (converted)): > 100 µM
- GI50 [6]: 0.158 µM
- TGI ([6]; read-out: pTGI (converted)): 0.631 µM
- GI50 [7]: 0.398 µM
- TGI ([7]; read-out: pTGI (converted)): > 100 µM
- GI50 [8]: 0.316 µM
- TGI ([8]; read-out: pTGI (converted)): 2 µM
- GI50 [9]: 0.316 µM
- TGI ([9]; read-out: pTGI (converted)): > 100 µM
- GI50 [10]: 0.631 µM
- TGI ([10]; read-out: pTGI (converted)): > 100 µM
- GI50 [11]: 0.316 µM
- TGI ([11]; read-out: pTGI (converted)): 31.6 µM
- GI50 [12]: 0.398 µM
- TGI ([12]; read-out: pTGI (converted)): 3.98 µM
- GI50 [13]: 0.126 µM
- TGI ([13]; read-out: pTGI (converted)): 12.6 µM
- GI50 [14]: 0.316 µM
- TGI ([14]; read-out: pTGI (converted)): 12.6 µM
- GI50 [15]: 0.501 µM
- TGI ([15]; read-out: pTGI (converted)): 31.6 µM
- GI50 [16]: 0.794 µM
- TGI ([16]; read-out: pTGI (converted)): > 100 µM
- GI50 [17]: 0.2 µM
- TGI ([17]; read-out: pTGI (converted)): > 100 µM
- GI50 [18]: 12.6 µM
- TGI ([18]; read-out: pTGI (converted)): 63.1 µM
- GI50 [19]: 0.0501 µM
- TGI ([19]; read-out: pTGI (converted)): 0.251 µM
- TGI [20]: 39.8 µM
- GI50 [21]: 0.251 µM
- TGI ([21]; read-out: pTGI (converted)): 1 µM
- GI50 [22]: 1 µM
- TGI ([22]; read-out: pTGI (converted)): 79.4 µM
- GI50 [23]: 0.398 µM
- TGI [24]: 39.8 µM
- GI50 [25]: 0.398 µM
- TGI ([25]; read-out: pTGI (converted)): 12.6 µM
- GI50 [26]: 1 µM
- TGI ([26]; read-out: pTGI (converted)): 79.4 µM
- GI50 [27]: 0.2 µM
- TGI ([27]; read-out: pTGI (converted)): 31.6 µM
- GI50 [28]: 0.251 µM
- TGI ([28]; read-out: pTGI (converted)): 39.8 µM
- GI50 [29]: 0.501 µM
- TGI ([29]; read-out: pTGI (converted)): > 100 µM
- GI50 [30]: 0.631 µM
- TGI ([30]; read-out: pTGI (converted)): 63.1 µM
- IC50 [31]: 0.35 µM
- GI50 [32]: 20 µM
- TGI ([32]; read-out: pTGI (converted)): 79.4 µM
- GI50 [33]: 0.316 µM
- TGI ([33]; read-out: pTGI (converted)): 10 µM
- GI50 [34]: 0.316 µM
- TGI ([34]; read-out: pTGI (converted)): 1.58 µM
- GI50 [35]: 1.58 µM
- TGI ([35]; read-out: pTGI (converted)): 25.1 µM
- GI50 [36]: 0.2 µM
- TGI ([36]; read-out: pTGI (converted)): 20 µM
